What was measured:
Echinochloa crus-galli = assay: Herbicidal activity against Echinochloa crus-galli (barnyard grass) assessed as growth inhibition at 150 g ai/ha using post-emergence protocol under greenhouse conditions measured 15 days after compound treatment; format: functional; details: 360 h, read-out: GI
Outline: (§1)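 Grass weeds were grown in pots in the greenhouse and sprayed post-emergence at the 1-leaf stage. The spray was formulation concentrate diluted in water. Soil was clay, pH 6.5, 1.6% organic matter, 37.3% clay particles, CEC 12.1 mol/kg. The g.ai/ha rate was active ingredient over pot surface area. Controls were untreated and DMF-treated seedlings.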

[1] = target: T1, Protoporphyrinogen oxidase (Homo sapiens, UniProt P50336); assay: Inhibition of Homo sapiens (human) protoporphyrinogen oxidase; details: read-out: Ki
T1 sequence (P50336 whole entry): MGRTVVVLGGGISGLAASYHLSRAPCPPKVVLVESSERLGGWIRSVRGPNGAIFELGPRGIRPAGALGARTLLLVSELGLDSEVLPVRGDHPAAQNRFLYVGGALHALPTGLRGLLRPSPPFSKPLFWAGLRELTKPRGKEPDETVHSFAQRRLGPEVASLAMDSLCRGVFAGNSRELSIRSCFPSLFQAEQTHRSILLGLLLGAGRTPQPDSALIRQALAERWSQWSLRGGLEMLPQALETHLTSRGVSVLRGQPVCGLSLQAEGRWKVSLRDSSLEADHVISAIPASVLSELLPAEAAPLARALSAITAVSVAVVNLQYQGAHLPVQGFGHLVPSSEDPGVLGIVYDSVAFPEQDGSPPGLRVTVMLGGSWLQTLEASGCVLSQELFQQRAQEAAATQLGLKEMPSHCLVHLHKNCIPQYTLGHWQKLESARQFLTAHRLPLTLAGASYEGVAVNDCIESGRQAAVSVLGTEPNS

Digitaria sanguinalis = assay: Herbicidal activity against Digitaria sanguinalis (hairy crabgrass) assessed as growth inhibition at 150 g ai/ha using post-emergence protocol under greenhouse conditions measured 15 days after compound treatment; format: functional; details: 360 h, read-out: GI; outline: as §1
Chenopodium album = assay: Herbicidal activity against Chenopodium album assessed as growth inhibition at 150 g ai/ha using post-emergence protocol under greenhouse conditions measured 15 days after compound treatment; format: functional; details: 360 h, read-out: GI
Outline: (§2)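 Post-emergence greenhouse spray on pot-grown broadleaf weeds at the 2-leaf stage. Formulation concentrates were diluted with water. Soil was clay, pH 6.5, 1.6% organic matter, 37.3% clay particles, CEC 12.1 mol/kg. The rate was total active ingredient divided by pot surface area. Untreated seedlings and DMF-treated seedlings served as controls.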

Amaranthus retroflexus = assay: Herbicidal activity against Amaranthus retroflexus assessed as growth inhibition at 150 g ai/ha using post-emergence protocol under greenhouse conditions measured 15 days after compound treatment; format: functional; details: 360 h, read-out: GI; outline: as §2
Eclipta prostrata = assay: Herbicidal activity against Eclipta prostrata assessed as growth inhibition at 150 g ai/ha using post-emergence protocol under greenhouse conditions measured 15 days after compound treatment; format: functional; details: 360 h, read-out: GI; outline: as §2
Setaria viridis = assay: Herbicidal activity against Setaria viridis assessed as growth inhibition at 150 g ai/ha using post-emergence protocol under greenhouse conditions measured 15 days after compound treatment; format: functional; details: 360 h, read-out: GI; outline: as §1
Brassica juncea = assay: Herbicidal activity against Brassica juncea assessed as growth inhibition at 150 g ai/ha using post-emergence protocol under greenhouse conditions measured 15 days after compound treatment; format: functional; details: 360 h, read-out: GI; outline: as §2

Row | Structure (SMILES) | inhibition of growth at 150 g/ha (Echinochloa crus-galli) | Ki [1] | inhibition of growth at 150 g/ha (Digitaria sanguinalis) | inhibition of growth at 150 g/ha (Chenopodium album) | inhibition of growth at 150 g/ha (Amaranthus retroflexus) | inhibition of growth at 150 g/ha (Eclipta prostrata) | inhibition of growth at 150 g/ha (Setaria viridis) | inhibition of growth at 150 g/ha (Brassica juncea)
1 | COc1cc(N2C(=O)C3CCCCC3C2=O)c(F)cc1Cl (configuration not stated) | 50% | 8.22 µM | 50% | < 50% | 100% | 50% | 50% | 50%
2 | CCOC(=O)COc1cc(N2C(=O)C3CCCCC3C2=O)c(F)cc1Cl (configuration not stated) | < 50% | 15.2 µM | < 50% | < 50% | < 50% | < 50% | < 50% | < 50%
3 | CCOC(=O)C(C)Oc1cc(N2C(=O)C3CCCCC3C2=O)c(F)cc1Cl (configuration not stated) | < 50% | 3.3 µM | < 50% | 50% | 100% | > 80% | < 50% | 50%
4 | O=C1C2CCCCC2C(O)N1c1cc(OC2CCCC2)c(Cl)cc1F (configuration not stated) | < 50% | 24.6 µM | < 50% | < 50% | < 50% | < 50% | < 50% | < 50%
5 | CC(C)Oc1cc(N2C(=O)C3CCCCC3C2O)c(F)cc1Cl (configuration not stated) | < 50% | 47.4 µM | < 50% | < 50% | < 50% | < 50% | < 50% | < 50%
6 | COc1cc(N2C(=O)C3CCCCC3C2O)c(F)cc1Cl (configuration not stated) | < 50% | 131 µM | < 50% | < 50% | < 50% | < 50% | < 50% | < 50%
7 | CCOC(=O)COc1cc(N2C(=O)C3CCCCC3C2O)c(F)cc1Cl (configuration not stated) | < 50% | 124 µM | < 50% | < 50% | < 50% | < 50% | < 50% | < 50%
8 | CCOC(=O)C(C)Oc1cc(N2C(=O)C3CCCCC3C2O)c(F)cc1Cl (configuration not stated) | < 50% | 48.1 µM | < 50% | < 50% | < 50% | < 50% | < 50% | < 50%
9 | C#CCOc1cc(N2C(=O)C3CCCCC3C2O)c(F)cc1Cl (configuration not stated) | < 50% | 63.6 µM | < 50% | < 50% | < 50% | < 50% | < 50% | < 50%

From ChEMBL document CHEMBL3046018, “Design, syntheses and 3D-QSAR studies of novel N-phenyl pyrrolidin-2-ones and N-phenyl-1H-pyrrol-2-ones as protoporphyrinogen oxidase inhibitors” (Bioorg Med Chem, 2010)
